Test results reported in ChEMBL document CHEMBL1126084, “2-Acetylpyridine thiocarbonohydrazones. Potent inactivators of herpes simplex virus ribonucleotide reductase” (J Med Chem, 1992).

What was measured:
[1] = test system: Human alphaherpesvirus 1; test: Inhibitory index against HSV-1 ribonucleotide reductase calculated as, [1+k inact/f+0.01] where f = 1-% inhibition/100).; format: functional
Procedure, shortened: (§1)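 Index per eq 1 combines kinact and percent inhibition of initial velocity from reductase reactions ±5 μM inhibitor (unless otherwise indicated). 0.99 is subtracted from the calculated ratio, so a non-inhibiting, non-inactivating compound scores zero. HSV-1 and human enzymes were assayed under their respective conditions.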

[2] = test system: Human alphaherpesvirus 1; test: Inhibition of HSV-1 ribonucleotide reductase by the compound (5 uM); format: functional
Procedure, shortened: (§2)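 Partially purified HSV-1 ribonucleotide reductase, assayed by reduction of purified [14C]CDP in 200 mM Hepes Na+ pH 7.7, 10 mM dithiothreitol, 2 μM CDP (500 Ci/mol, 3–4 × Km), with and without 5 μM inhibitor unless otherwise indicated. First-order kinact (per hour) and v0 of decelerating product time courses come from iterative nonlinear least squares. kinact is the net increase over the uninhibited control, and % inhibition refers to v0.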

[3] = biological target: T1, Ribonucleoside-diphosphate reductase RR1 (Homo sapiens) (UniProt P23921+Q7LG56+P31350); test: Inactivation of human ribonucleotide reductase by the compound (5 uM) at rate constant K inact.; format: protein-complex assay
Procedure, shortened: (§3)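 The ATP contributed about 3 μM iron, keeping inhibitors iron-complexed. Reactions ran ±5 μM inhibitor unless otherwise indicated. kinact (per hour, net over the control) and v0 came from iterative nonlinear least-squares fits of decelerating time courses.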

[4] = test system: Human alphaherpesvirus 1; test: Inactivation of HSV-1 ribonucleotide reductase by the compound (5 uM) at rate constant K inact.; format: functional; procedure, shortened: as §2
[5] = biological target: T1, Ribonucleoside-diphosphate reductase RR1 (Homo sapiens); test: Apparent enzyme activity measured as the ratio of HSV-1 and human enzyme inhibition induces; format: functional; conditions: Human alphaherpesvirus 1
Procedure, shortened: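 Apparent selectivity is the ratio of HSV-1 to human inhibition indices, each from eq 1 at 5 μM inhibitor or at the indicated concentration for each enzyme.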

[6] = biological target: T1, Ribonucleoside-diphosphate reductase RR1 (Homo sapiens); test: Inhibition of human ribonucleotide reductase by the compound (5 uM); format: protein-complex assay; procedure, shortened: as §3
[7] = biological target: T1, Ribonucleoside-diphosphate reductase RR1 (Homo sapiens); test: Inhibitory index against human ribonucleotide reductase calculated as, [1+k inact/f+0.01] where f = 1-% inhibition/100).; format: protein-complex assay; procedure, shortened: as §1
[8] = biological target: T1, Ribonucleoside-diphosphate reductase RR1 (Homo sapiens); test: Inhibitory index against human ribonucleotide reductase; format: protein-complex assay; procedure, shortened: as §1
[9] = biological target: T1, Ribonucleoside-diphosphate reductase RR1 (Homo sapiens); test: Inhibition of human ribonucleotide reductase; format: protein-complex assay; set-up: concentration or dose not given beside the values; conditions: concentration not given here; procedure, shortened: as §3
[10] = test system: Human alphaherpesvirus 1; test: Inhibition of HSV-1 ribonucleotide reductase; set-up: concentration or dose not given beside the values; conditions: concentration not given here; procedure, shortened: as §2
[11] = test system: Human alphaherpesvirus 1; test: Inactivation of HSV-1 ribonucleotide reductase at rate constant K inact; procedure, shortened: as §2
[12] = biological target: T1, Ribonucleoside-diphosphate reductase RR1 (Homo sapiens); test: Inactivation of human ribonucleotide reductase at rate constant K inact; format: protein-complex assay; procedure, shortened: as §3
[13] = test system: Human alphaherpesvirus 1; test: Inhibitory index against HSV-1 ribonucleotide reductase; procedure, shortened: as §1
[14] = pKa value of the compound; format: physicochemical
Procedure, shortened: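 Protonation and anion-generation pKa values were determined spectrophotometrically.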

SMILES	Inhibitory index [1]	Inhibition [2] [%]	kinact [3] [h⁻¹]	kinact [4] [h⁻¹]	Apparent selectivity (HSV-1/human inhibition index ratio) [5]	inhibition [6] [%]	Inhibitory index [7]	Inhibitory index [8]	inhibition [9] [%]	inhibition [10] [%]	kinact [11] [h⁻¹]	kinact [12] [h⁻¹]	Inhibitory index [13]	pKa [14]
COc1ccc(Cl)cc1/N=C(\S)N/N=C(\S)N/N=C(\C)c1ccccn1	78	48	1	41	66	9	1.2							
C/C(=N\N=C(/S)N/N=C(\S)Nc1ccncc1)c1ccccn1	17	8	0	16	3.8	83	4.6							
C/C(=N\N=C(/S)N/N=C(\S)NCCCN1CCOCC1)c1ccccn1	7	12	0	6.1	24	23	0.29							
C/C(=N\N=C(/S)N/N=C(\S)NC12CC3CC(CC(C3)C1)C2)c1ccccn1	27	47	0	14	24	53	1.1							
C/C(=N\N=C(/S)N/N=C(\S)Nc1cccnc1)c1ccccn1	11	18	0	9	15	43	0.73							
S=C(N/N=C/c1ccccn1)NNC(=S)Nc1ccccc1Cl					31			0.8	45	51	12	0	25	
C/C(=N\N=C(/S)N/N=C(\S)Nc1ccccn1)c1ccccn1					33			2	67	57	28	0	65	
COc1c(Cl)cccc1/N=C(\S)N/N=C(\S)N/N=C(\C)c1ccccn1					26			1	50	0	25	0	25	
CCOC(=O)NC(=S)N/N=C(\S)N/N=C(\C)c1ccccn1	7	14	2	6	1.8	40	3.9							
C/C(=N\N=C(/S)N/N=C(\S)Nc1cccc(Cl)c1Cl)c1ccccn1					160			0.42	30	29	49	0	68	3.86
C/C(=N\N=C(/S)N/N=C(\S)Nc1ccccc1C)c1ccccn1	14	27	1	10	4.6	51	3							
C/C(=N\N=C(/S)N/N=C(\S)Nc1ccc(C(F)(F)F)cc1)c1ccccn1					350			0.23	19	59	33	0	80	3.87
C/C(=N\N=C(/S)N/N=C(\S)Nc1ccc(I)cc1)c1ccccn1					560			0.05	5	24	22	0	29	
C/C(=N\N=C(/S)N/N=C(\S)Nc1ccc(C#N)cc1)c1ccccn1					17			1.7	64	0	29	0	29	
C/N=C(\S)N/N=C(\S)N/N=C(\C)c1ccccn1					14			0.35	19	17	4	0.1	5	
C/C(=N\N=C(/S)N/N=C(\S)Nc1cccc(C(F)(F)F)c1)c1ccccn1					21			1.9	31	15	34	1	40	3.89

SMILES	Inhibitory index [1]	Inhibition [2] [%]	kinact [3] [h⁻¹]	kinact [4] [h⁻¹]	Apparent selectivity (HSV-1/human inhibition index ratio) [5]	inhibition [6] [%]	Inhibitory index [7]	Inhibitory index [8]	inhibition [9] [%]	inhibition [10] [%]	kinact [11] [h⁻¹]	kinact [12] [h⁻¹]	Inhibitory index [13]	pKa [14]
C/C(=N\N=C(/S)N/N=C(\S)Nc1ccc(Cl)c([N+](=O)[O-])c1)c1ccccn1					200			0.24	20	7	45	0	48	
C/C(=N\N=C(/S)N/N=C(\S)Nc1ccc(Cl)cc1C)c1ccccn1					12			3.4	55	31	29	1	42	
CC(C)C/C(=N\N=C(/S)N/N=C(\S)Nc1ccccc1Cl)c1ccccn1					70			0.33	25	38	14	0	23	
Cc1cccc(/C=N/N=C(\S)N/N=C(\S)Nc2ccccc2Cl)n1					15			1.8	65	41	16	0	27	
C/C(=N\N=C(/S)N/N=C(\S)Nc1ccc(Br)cc1)c1ccccn1					18			3.2	29	23	44	2	57	
C/C(=N\N=C(/S)N/N=C(\S)Nc1ccccc1)c1ccccn1	21	7	3	20	2.5	59	8.5							
C/C(=N\N=C(/S)N/N=C(\S)Nc1cccc(C#N)c1)c1ccccn1					4.8			6.6	80	0	32	0.6	32	
C/C(=N\N=C(/S)N/N=C(\S)Nc1cccc(I)c1)c1ccccn1					10			3.3	7	27	25	3	34	3.8
C/C(=N\N=C(/S)N/N=C(\S)Nc1cccc(C)c1)c1ccccn1	26	28	0	19	23	54	1.1							
COc1ccc([N+](=O)[O-])cc1/N=C(\S)N/N=C(\S)N/N=C(\C)c1ccccn1					21			3.5	11	44	40	3	71	
C/C(=N\N=C(/S)N/N=C(\S)Nc1ccc(Cl)cc1)c1ccccn1					38			2.6	73	61	39	0	99	
C/C(=N\N=C(/S)N/N=C(\S)NCCN1CCOCC1)c1ccccn1	15	24	0.4	11	15	31	1							
COc1ccccc1/N=C(\S)N/N=C(\S)N/N=C(\C)c1ccccn1					5.1			4.5	44	0	23	2.1	23	
C/C(=N\N=C(/S)N/N=C(\S)Nc1ccc(C)cc1)c1ccccn1					3			7	64	25	16	2	21	
C/C(=N\N=C(/S)NNC(=S)NC(=O)c1ccccc1)c1ccccn1	24	38	2	15	4.5	54	5.4							
